According to ChEMBL document CHEMBL1123665, “Substituted (aryloxy)alkanoic acids as antagonists of slow-reacting substance of anaphylaxis” (J Med Chem, 1987):
pIC50: −log10 of the molar value. The source made the active and inactive calls. The rule behind the calls is not given here.

Legend:
Cavia porcellus [1] = organism: Cavia porcellus; experiment: Inhibitory potency against platelet activating factor (PAF) induced bronchoconstriction in guinea pigs.; type: functional, organism-based
In short: (§1)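 Anesthetized male guinea pigs were pretreated with propranolol 0.1 mg/kg i.v. and monitored by tracheal pressure. Maximally constrictory i.v. challenges were LTC 50 μg/kg, LTD 50 μg/kg, LTE 25 μg/kg, PAF 10 μg/kg and histamine 50 μg/kg. Dosing, group sizes and % inhibition calculation were otherwise as for the LTE protocol.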

Cavia porcellus [2] = organism: Cavia porcellus; experiment: Inhibitory potency against histamine induced bronchoconstriction in guinea pigs.; type: functional, organism-based; in short: as §1
Cavia porcellus [3] = organism: Cavia porcellus; experiment: Inhibitory potency against leukotriene C4 (LTC) induced bronchoconstriction in guinea pigs; type: functional, organism-based; in short: as §1
Cavia porcellus [4] = organism: Cavia porcellus; experiment: Inhibitory potency against leukotriene D4 (LTD) induced bronchoconstriction in guinea pigs; type: functional, organism-based; in short: as §1
Cavia porcellus [5] = organism: Cavia porcellus; experiment: Inhibitory potency against leukotriene E4 (LTE) induced bronchoconstriction in guinea pigs.; type: functional, organism-based; in short: as §1
Cavia porcellus [6] = experiment: In vivo inhibition of leukotriene-induced bronchoconstriction in guinea pigs, was determined, by administering compound by aerosol route, after 73 min; type: functional, organism-based
In short: (§2)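 Duration of aerosol protection was measured in anesthetized, propranolol-pretreated male guinea pigs. Each inhaled a 1% neutralized aqueous drug solution by ultrasonic nebulizer for 5 min. LTE i.v. challenge followed after 30 s or 5, 10, 30, 60 or 90 min. Tracheal pressure change gave % inhibition (3 control, 5 treated). Duration is the time at which inhibition fell to 40%.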

Cavia porcellus [7] = experiment: In vivo inhibition of leukotriene-induced bronchoconstriction in guinea pigs following 10 mg/kg i.v. administration.; type: functional; details: route intravenous
In short: (§3)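 Male Hartley guinea pigs (400–600 g) were anesthetized with urethane 2 g/kg i.p. and given propranolol 0.1 mg/kg i.v. 5 min before challenge. After succinylcholine 1.2 mg/kg i.v., animals were ventilated at 40 breaths/min with 4.0 cm3 stroke volume. Drug (10 mg/kg) or vehicle went via jugular cannula 30 s before LTE 25 μg/kg i.v. Tracheal pressure change gave % inhibition (3 control, 5 treated).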

Cavia porcellus [8] = organism: Cavia porcellus; experiment: In vitro inhibition of SRS-A-induced contractions in guinea pig ileum; type: functional
Cavia porcellus [9] = experiment: In vivo inhibition of leukotriene-induced bronchoconstriction in guinea pigs, was determined, by administering compound by aerosol route; type: functional, organism-based
In short: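 Urethane-anesthetized male guinea pigs were given propranolol 0.1 mg/kg i.v. 5 min before aerosol. Spontaneously breathing animals inhaled an NaOH-neutralized aqueous drug solution (varied % w/v) or distilled water for 5 min from an ultrasonic nebulizer, then were challenged with i.v. LTE. Tracheal pressure change was compared across 3 control and 5 treated animals. IC50 came from log concentration–response regression over ≥3 concentrations in the 10–90% range.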

Cavia porcellus [10] = experiment: In vivo inhibition of leukotriene-induced bronchoconstriction in guinea pigs, was determined, by administering compound by aerosol route, after 45 min; type: functional, organism-based; in short: as §2
[11] = target: Cysteinyl leukotriene receptor (Cavia porcellus); experiment: In vitro inhibition of SRS-A-induced contractions in guinea pig ileum
Cavia porcellus [12] = organism: Cavia porcellus; experiment: Inhibitory potency against leukotriene C4 (LTC) induced bronchoconstriction in guinea pigs.; type: functional, organism-based; in short: as §1
Cavia porcellus [13] = organism: Cavia porcellus; experiment: Inhibitory potency against leukotriene D4 (LTD) induced bronchoconstriction in guinea pigs.; type: functional, organism-based; in short: as §1
Cavia porcellus [14] = experiment: In vivo inhibition of leukotriene-induced bronchoconstriction in guinea pigs, was determined, by administering compound by aerosol route, after 25 min; type: functional, organism-based; in short: as §2
Cavia porcellus [15] = experiment: In vivo inhibition of leukotriene-induced bronchoconstriction in guinea pigs, was determined, by administering compound by aerosol route, after 49 min; type: functional, organism-based; in short: as §2
Cavia porcellus [16] = experiment: In vivo inhibition of leukotriene-induced bronchoconstriction in guinea pigs, was determined, by administering 10 mg/kg of compound intravenously.;This compound caused bronchoconstriction; bc = Compound caused bronchoconstriction; type: functional, organism-based; parameters: dose 10 mg/kg; in short: as §3
Cavia porcellus [17] = experiment: In vivo inhibition of leukotriene-induced bronchoconstriction in guinea pigs, was determined, by administering 10 mg/kg of compound intravenously.; type: functional; details: route intravenous; in short: as §3
Cavia porcellus [18] = experiment: In vivo inhibition of leukotriene-induced bronchoconstriction in guinea pigs, was determined, by administering compound by aerosol route, after 15 min; type: functional, organism-based; in short: as §2
Cavia porcellus [19] = experiment: In vivo inhibition of leukotriene-induced bronchoconstriction in guinea pigs, was determined, by administering compound by aerosol route, after 90 min; type: functional, organism-based; in short: as §2
Cavia porcellus [20] = experiment: In vivo inhibition of leukotriene-induced bronchoconstriction in guinea pigs, was determined, by administering compound by aerosol route, after 55 min; type: functional, organism-based; in short: as §2
Cavia porcellus [21] = experiment: In vivo inhibition of leukotriene-induced bronchoconstriction in guinea pigs, was determined, by administering compound by aerosol route, after 9 min; type: functional, organism-based; in short: as §2
Cavia porcellus [22] = experiment: In vivo inhibition of leukotriene-induced bronchoconstriction in guinea pigs, was determined, by administering compound by aerosol route, after 30 min; type: functional, organism-based; in short: as §2
Cavia porcellus [23] = experiment: In vivo inhibition of leukotriene-induced bronchoconstriction in guinea pigs, was determined, by administering compound by aerosol route, after 37 min; type: functional, organism-based; in short: as §2
Cavia porcellus [24] = experiment: In vivo inhibition of leukotriene-induced bronchoconstriction in guinea pigs, was determined, by administering compound by aerosol route, after 7 min; type: functional, organism-based; in short: as §2
Cavia porcellus [25] = experiment: In vivo inhibition of leukotriene-induced bronchoconstriction in guinea pigs, was determined, by administering compound by aerosol route, after 46 min; type: functional, organism-based; in short: as §2
Cavia porcellus [26] = experiment: In vivo inhibition of leukotriene-induced bronchoconstriction in guinea pigs, was determined, by administering compound by aerosol route, after 14 min; type: functional, organism-based; in short: as §2
Cavia porcellus [27] = experiment: In vivo inhibition of leukotriene-induced bronchoconstriction in guinea pigs, was determined, by administering compound by aerosol route, after 77 min; type: functional, organism-based; in short: as §2
Cavia porcellus [28] = experiment: In vivo inhibition of leukotriene-induced bronchoconstriction in guinea pigs, was determined, by administering compound by aerosol route, after 42 min; type: functional, organism-based; in short: as §2
Cavia porcellus [29] = experiment: In vivo inhibition of leukotriene-induced bronchoconstriction in guinea pigs, was determined, by administering compound by aerosol route, after 17 min; type: functional, organism-based; in short: as §2
Cavia porcellus [30] = experiment: In vivo inhibition of leukotriene-induced bronchoconstriction in guinea pigs, was determined, by administering compound by aerosol route, after 22 min; type: functional, organism-based; in short: as §2

| Compound | IC50 (Cavia porcellus [1]) [% conc] | IC50 (Cavia porcellus [2]) [% conc] | IC50 (Cavia porcellus [5]) [% conc] | IC50 [11] [nM] | inhibition in vivo at 10 mg/kg (Cavia porcellus [7]) [%] | further results |
| --- | --- | --- | --- | --- | --- | --- |
| CCCc1c(OCCOCCOCCOCCOc2c(C(C)=O)ccc(OCC(=O)O)c2CCC)ccc(C(C)=O)c1O | > 1 | 0.8 | 0.04 |  | 90 | IC50 (Cavia porcellus [3]): 1.3 % conc; IC50 (Cavia porcellus [4]): 0.18 % conc; IC50 (Cavia porcellus [6]): 0.04 % conc; pIC50 (Cavia porcellus [8]): 6.52 |
| CCCc1c(OCCOCCOCCOc2c(C(C)=O)ccc(OCCCC(=O)O)c2CCC)ccc(C(C)=O)c1O |  |  |  |  | 57 | IC50 (Cavia porcellus [9]): 1 % conc; pIC50 (Cavia porcellus [8]): 6.30 |
| CCCc1c(OCCCOc2ccc3ccc(OCC(=O)O)cc3c2C(C)=O)ccc(C(C)=O)c1O | > 1 | > 1 | 0.02 | 200 | 90 | IC50 (Cavia porcellus [12]): 0.22 % conc; IC50 (Cavia porcellus [13]): 0.32 % conc; IC50 (Cavia porcellus [14]): 0.02 % conc |
| CCCc1c(OCCCOc2ccc3ccc(OCC(=O)O)cc3c2)ccc(C(C)=O)c1O |  |  |  | 300 |  | IC50 (Cavia porcellus [15]): 0.46 % conc; inhibition (Cavia porcellus [16]): inactive |
| CCCc1c(OCCCOc2ccc3ccc(OCCCC(=O)O)cc3c2)ccc(C(C)=O)c1O |  |  |  | 5000 |  | IC50 (Cavia porcellus [9]): 1 % conc; inhibition in vivo at 10 mg/kg (Cavia porcellus [17]): 75% |
| CCCc1c(OCCCOc2cccc(OCC(=O)O)c2)ccc(C(C)=O)c1O |  |  |  | 500 | 64 | IC50 (Cavia porcellus [18]): 0.07 % conc |
| CCCc1c(OCCCOc2c(C(C)=O)ccc(OCC(=O)O)c2CCC)ccc(C(C)=O)c1O |  |  |  | 2000 | 95 | IC50 (Cavia porcellus [19]): 0.07 % conc |
| CCCc1c(OCCCOc2ccc3ccc(OCCCC(=O)O)cc3c2C(C)=O)ccc(C(C)=O)c1O |  |  |  | 80 | 93 | IC50 (Cavia porcellus [21]): 0.61 % conc |
| CCCc1c(OCCCCCOc2ccc3ccc(OCC(=O)O)cc3c2C(C)=O)ccc(C(C)=O)c1O |  |  |  | 200 | 60 | IC50 (Cavia porcellus [24]): 0.14 % conc |
| CCCc1c(OCCOCCOc2c(C(C)=O)ccc(OCC(=O)O)c2CCC)ccc(C(C)=O)c1O |  |  |  | 200 | 86 | IC50 (Cavia porcellus [26]): 0.02 % conc |
| CCCc1c(OCC(O)COc2ccc3c(=O)cc(C(=O)O)oc3c2CCC)ccc(C(C)=O)c1O (configuration not stated) [FPL-55712] | > 1 | > 1 | 0.79 |  | 98 | IC50 (Cavia porcellus [12]): > 3 % conc; IC50 (Cavia porcellus [13]): 0.5 % conc; IC50 (Cavia porcellus [27]): 0.79 % conc |
| CCCc1c(OCCOCCOCCOc2c(C(C)=O)ccc(OCC(=O)O)c2CCC)ccc(C(C)=O)c1O | > 1 | 0.8 | 0.04 |  | 85 | IC50 (Cavia porcellus [12]): 0.36 % conc; IC50 (Cavia porcellus [13]): 0.19 % conc; IC50 (Cavia porcellus [28]): 0.04 % conc; pIC50 (Cavia porcellus [8]): 6.00 |

More lines, main results first:

| IC50 (Cavia porcellus [1]) [% conc] | IC50 (Cavia porcellus [2]) [% conc] | IC50 (Cavia porcellus [5]) [% conc] | IC50 [11] [nM] | Compound | inhibition in vivo at 10 mg/kg (Cavia porcellus [7]) [%] | further results |
| --- | --- | --- | --- | --- | --- | --- |
|  |  |  | 500 | CCCc1c(OCCCCOCCCCOc2c(C(C)=O)ccc(OCC(=O)O)c2CCC)ccc(C(C)=O)c1O | 54 | IC50 (Cavia porcellus [10]): 0.1 % conc |
|  |  |  | 200 | CCCc1c(OCCOCCOc2c(C(C)=O)ccc(OCCCCCC(=O)O)c2CCC)ccc(C(C)=O)c1O | 91 | IC50 (Cavia porcellus [9]): 1 % conc |
|  |  |  | 1000 | CCCc1c(OCCCOc2c(C(C)=O)ccc(OCCCCCC(=O)O)c2CCC)ccc(C(C)=O)c1O | 91 | IC50 (Cavia porcellus [20]): 0.02 % conc |
|  |  |  | 400 | CCCc1c(OCCCOCCCOc2c(C(C)=O)ccc(OCC(=O)O)c2CCC)ccc(C(C)=O)c1O | 91 | IC50 (Cavia porcellus [22]): 0.1 % conc |
| 1 | > 1 | 0.01 | 200 | CCCc1c(OCCCOCCCOc2c(C(C)=O)ccc(OCCCC(=O)O)c2CCC)ccc(C(C)=O)c1O | 93 | IC50 (Cavia porcellus [23]): 0.01 % conc; IC50 (Cavia porcellus [12]): 0.15 % conc; IC50 (Cavia porcellus [13]): 0.19 % conc |
| > 1 | 0.9 | 0.01 | 1000 | CCCc1c(OCCCCCOc2c(C(C)=O)ccc(OCCCC(=O)O)c2CCC)ccc(C(C)=O)c1O | 92 | IC50 (Cavia porcellus [12]): 0.16 % conc; IC50 (Cavia porcellus [13]): 0.57 % conc; IC50 (Cavia porcellus [25]): 0.01 % conc |
| 1 | > 1 | 0.02 | 100 | CCCc1c(OCCCCCOc2c(C(C)=O)ccc(OCC(=O)O)c2CCC)ccc(C(C)=O)c1O | 73 | IC50 (Cavia porcellus [12]): 0.11 % conc; IC50 (Cavia porcellus [13]): 0.13 % conc; IC50 (Cavia porcellus [20]): 0.02 % conc |
|  |  |  | 100 | CCCc1c(OCCOCCOc2c(C(C)=O)ccc(OCCCC(=O)O)c2CCC)ccc(C(C)=O)c1O | 91 | IC50 (Cavia porcellus [29]): 0.22 % conc |
|  |  |  | 200 | CCCc1c(OCCCOc2c(C(C)=O)ccc(OCCCC(=O)O)c2CCC)ccc(C(C)=O)c1O | 97 | IC50 (Cavia porcellus [30]): 0.18 % conc |
